Tests used:
Mus musculus [1] = test: Toxicity in Swiss Webster mouse assessed as glucose level at 10 mg/kg, ip daily for 7 days measured after 7 days; type: organism-based; set-up: dose 10 mg/kg, route intraperitoneal; conditions: in vivo, 168 h
[2] = target: Insulin receptor (Homo sapiens) (UniProt P06213); test: Inhibition of INSR at 5 uM
[3] = target: 3-phosphoinositide-dependent protein kinase 1 (PDPK1) (Homo sapiens) (UniProt O15530); test: Inhibition of PDK1 at 5 uM
[4] = target: Protein kinase C beta type (Homo sapiens) (UniProt P05771); test: Inhibition of PKCbeta2 at 5 uM
[5] = target: Serine/threonine-protein kinase PAK 2 (Homo sapiens) (UniProt Q13177); test: Inhibition of PAK2 at 5 uM
Mus musculus [6] = test: Toxicity in Swiss Webster mouse assessed as alkaline phosphatase level at 50 mg/kg, ip daily for 7 days measured after 7 days; type: organism-based; set-up: dose 50 mg/kg, route intraperitoneal; conditions: in vivo, 168 h
[7] = target: Mitogen-activated protein kinase 14 (Homo sapiens) (UniProt Q16539); test: Inhibition of p38alpha at 5 uM
[8] = target: Serine/threonine-protein kinase D2 (Homo sapiens) (UniProt Q9BZL6); test: Inhibition of PKD2 at 5 uM
Mus musculus [9] = test: Toxicity in Swiss Webster mouse assessed as white blood cell count at 50 mg/kg, ip daily for 7 days measured after 7 days; type: organism-based; set-up: dose 50 mg/kg, route intraperitoneal; conditions: in vivo, 168 h
Summary of the method: (§1)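 Six-week-old female Swiss Webster mice (about 25 g) received intraperitoneal injections daily for 7 days. Doses were 3, 10 or 50 mg/kg, with a vehicle group (30% PEG-400, 5% Tween-80, 65% DMSO). Values are reported as ranges per group.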

Mus musculus [10] = test: Toxicity in Swiss Webster mouse assessed as creatinine level at 10 mg/kg, ip daily for 7 days measured after 7 days; type: organism-based; set-up: dose 10 mg/kg, route intraperitoneal; conditions: in vivo, 168 h
Mus musculus [11] = test: Toxicity in Swiss Webster mouse assessed as hemoglobin level at 3 mg/kg, ip daily for 7 days measured after 7 days; type: organism-based; set-up: dose 3 mg/kg, route intraperitoneal
Mus musculus [12] = test: Toxicity in Swiss Webster mouse assessed as hemoglobin level at 50 mg/kg, ip daily for 7 days measured after 7 days; type: organism-based; set-up: dose 50 mg/kg, route intraperitoneal; conditions: in vivo, 168 h
[13] = target: Mitogen-activated protein kinase 1 (Homo sapiens) (UniProt P28482); test: Inhibition of Erk2 at 5 uM
Mus musculus [14] = test: Toxicity in Swiss Webster mouse assessed as amylase level at 3 mg/kg, ip daily for 7 days measured after 7 days; type: organism-based; set-up: dose 3 mg/kg, route intraperitoneal; conditions: in vivo, 168 h
[15] = target: Mitogen-activated protein kinase 9 (Homo sapiens) (UniProt P45984); test: Inhibition of JNK2 at 5 uM
[16] = target: Dual specificity tyrosine-phosphorylation-regulated kinase 1A (Homo sapiens) (UniProt Q13627); test: Inhibition of DYRK1alpha at 5 uM
Mus musculus [17] = test: Toxicity in Swiss Webster mouse assessed as amylase level at 50 mg/kg, ip daily for 7 days measured after 7 days; type: organism-based; set-up: dose 50 mg/kg, route intraperitoneal; conditions: in vivo, 168 h
[18] = target: MAP kinase-activated protein kinase 2 (Homo sapiens) (UniProt P49137); test: Inhibition of MAPKAPK2 at 5 uM
Mus musculus [19] = test: Toxicity in Swiss Webster mouse assessed as K+ level at 50 mg/kg, ip daily for 7 days measured after 7 days; type: organism-based; set-up: dose 50 mg/kg, route intraperitoneal; conditions: in vivo, 168 h
[20] = target: Tyrosine-protein kinase Fyn (Homo sapiens) (UniProt P06241); test: Inhibition of FYN at 5 uM
Mus musculus [21] = test: Toxicity in Swiss Webster mouse assessed as creatinine level at 50 mg/kg, ip daily for 7 days measured after 7 days; type: organism-based; set-up: dose 50 mg/kg, route intraperitoneal; conditions: in vivo, 168 h
Mus musculus [22] = test: Toxicity in Swiss Webster mouse assessed as K+ level at 3 mg/kg, ip daily for 7 days measured after 7 days; type: organism-based; set-up: dose 3 mg/kg, route intraperitoneal; conditions: in vivo, 168 h
Mus musculus [23] = test: Toxicity in Swiss Webster mouse assessed as white blood cell count at 3 mg/kg, ip daily for 7 days measured after 7 days; type: organism-based; set-up: dose 3 mg/kg, route intraperitoneal; conditions: in vivo, 168 h; summary of the method: as §1
Mus musculus [24] = test: Toxicity in Swiss Webster mouse assessed as lymphocyte count at 10 mg/kg, ip daily for 7 days measured after 7 days; type: organism-based; set-up: dose 10 mg/kg, route intraperitoneal; conditions: in vivo, 168 h
Mus musculus [25] = test: Toxicity in Swiss Webster mouse assessed as white blood cell count at 10 mg/kg, ip daily for 7 days measured after 7 days; type: organism-based; set-up: dose 10 mg/kg, route intraperitoneal; conditions: in vivo, 168 h; summary of the method: as §1
[26] = target: RAC-gamma serine/threonine-protein kinase (Homo sapiens) (UniProt Q9Y243); test: Inhibition of AKT3 at 5 uM
[27] = target: Tyrosine-protein kinase ABL1 (Homo sapiens) (UniProt P00519); test: Inhibition of ABL at 5 uM
[28] = target: Proto-oncogene tyrosine-protein kinase Src (Homo sapiens) (UniProt P12931); test: Inhibition of SRC at 5 uM
[29] = target: Serine/threonine-protein kinase 3 (Homo sapiens) (UniProt Q13188); test: Inhibition of MST2 at 5 uM
[30] = target: Cytoplasmic tyrosine-protein kinase BMX (Homo sapiens) (UniProt P51813); test: Inhibition of BMX at 5 uM
[31] = target: Calcium/calmodulin-dependent protein kinase type IV (Homo sapiens) (UniProt Q16566); test: Inhibition of CAMK4 at 5 uM
[32] = target: Platelet-derived growth factor receptor alpha (Homo sapiens) (UniProt P16234); test: Inhibition of PDGFRalpha at 5 uM
[33] = target: Ribosomal protein S6 kinase alpha-1 (Homo sapiens) (UniProt Q15418); test: Inhibition of RSK1 at 5 uM
Mus musculus [34] = test: Toxicity in Swiss Webster mouse assessed as Na+ level at 10 mg/kg, ip daily for 7 days measured after 7 days; type: organism-based; set-up: dose 10 mg/kg, route intraperitoneal; conditions: in vivo, 168 h
Mus musculus [35] = test: Toxicity in Swiss Webster mouse assessed as albumin level at 10 mg/kg, ip daily for 7 days measured after 7 days; type: organism-based; set-up: dose 10 mg/kg, route intraperitoneal; conditions: in vivo, 168 h
Mus musculus [36] = test: Toxicity in Swiss Webster mouse assessed as Na+ level at 50 mg/kg, ip daily for 7 days measured after 7 days; type: organism-based; set-up: dose 50 mg/kg, route intraperitoneal; conditions: in vivo, 168 h
[37] = Inhibition of PKA at 5 uM
[38] = Inhibition of PKGalpha at 5 uM
Mus musculus [39] = test: Toxicity in Swiss Webster mouse assessed as amylase level at 10 mg/kg, ip daily for 7 days measured after 7 days; type: organism-based; set-up: dose 10 mg/kg, route intraperitoneal; conditions: in vivo, 168 h
[40] = target: Casein kinase I isoform delta (Homo sapiens) (UniProt P48730); test: Inhibition of CK1delta at 5 uM
[41] = target: Serine/threonine-protein kinase PLK1 (Homo sapiens) (UniProt P53350); test: Inhibition of PLK1 at 5 uM
Mus musculus [42] = test: Toxicity in Swiss Webster mouse assessed as phosphate level at 3 mg/kg, ip daily for 7 days measured after 7 days; type: organism-based; set-up: dose 3 mg/kg, route intraperitoneal; conditions: in vivo, 168 h
[43] = target: Tyrosine-protein kinase Lyn (Homo sapiens) (UniProt P07948); test: Inhibition of LYN at 5 uM
Mus musculus [44] = test: Toxicity in Swiss Webster mouse assessed as glucose level at 3 mg/kg, ip daily for 7 days measured after 7 days; type: organism-based; set-up: dose 3 mg/kg, route intraperitoneal; conditions: in vivo, 168 h
Mus musculus [45] = test: Toxicity in Swiss Webster mouse assessed as monocyte count at 50 mg/kg, ip daily for 7 days measured after 7 days; type: organism-based; set-up: dose 50 mg/kg, route intraperitoneal; conditions: in vivo, 168 h
[46] = target: Insulin-like growth factor 1 receptor (Homo sapiens) (UniProt P08069); test: Inhibition of IGF1R at 5 uM
[47] = target: Aurora kinase A (Homo sapiens) (UniProt O14965); test: Inhibition of AurA at 5 uM
Mus musculus [48] = test: Toxicity in Swiss Webster mouse assessed as lymphocyte count at 3 mg/kg, ip daily for 7 days measured after 7 days; type: organism-based; set-up: dose 3 mg/kg, route intraperitoneal; conditions: in vivo, 168 h

Chain of Serine/threonine-protein kinase D2 (Homo sapiens) (Q9BZL6 whole entry): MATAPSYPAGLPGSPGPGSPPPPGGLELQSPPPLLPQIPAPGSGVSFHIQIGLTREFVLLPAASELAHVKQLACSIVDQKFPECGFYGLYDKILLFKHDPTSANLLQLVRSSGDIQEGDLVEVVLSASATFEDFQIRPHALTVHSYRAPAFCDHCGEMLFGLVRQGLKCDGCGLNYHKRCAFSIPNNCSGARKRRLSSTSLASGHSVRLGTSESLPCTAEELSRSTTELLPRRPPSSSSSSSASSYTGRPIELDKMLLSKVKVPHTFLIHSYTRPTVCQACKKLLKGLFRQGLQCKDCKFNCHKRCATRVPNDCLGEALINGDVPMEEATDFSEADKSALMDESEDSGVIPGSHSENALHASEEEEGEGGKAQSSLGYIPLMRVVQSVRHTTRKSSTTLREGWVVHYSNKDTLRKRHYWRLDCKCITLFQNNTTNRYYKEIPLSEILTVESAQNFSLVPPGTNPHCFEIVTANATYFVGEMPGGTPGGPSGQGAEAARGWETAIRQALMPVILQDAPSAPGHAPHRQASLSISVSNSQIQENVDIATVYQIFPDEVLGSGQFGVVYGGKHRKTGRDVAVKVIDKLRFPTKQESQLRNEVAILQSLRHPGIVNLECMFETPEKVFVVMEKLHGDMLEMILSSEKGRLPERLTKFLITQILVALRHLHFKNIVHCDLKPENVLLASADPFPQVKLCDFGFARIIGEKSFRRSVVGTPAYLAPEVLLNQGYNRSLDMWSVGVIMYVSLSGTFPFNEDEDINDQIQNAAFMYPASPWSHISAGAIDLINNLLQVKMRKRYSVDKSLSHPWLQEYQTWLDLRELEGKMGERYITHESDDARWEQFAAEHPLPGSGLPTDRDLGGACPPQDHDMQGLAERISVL
Chain of Serine/threonine-protein kinase PLK1 (Homo sapiens) (P53350 whole entry): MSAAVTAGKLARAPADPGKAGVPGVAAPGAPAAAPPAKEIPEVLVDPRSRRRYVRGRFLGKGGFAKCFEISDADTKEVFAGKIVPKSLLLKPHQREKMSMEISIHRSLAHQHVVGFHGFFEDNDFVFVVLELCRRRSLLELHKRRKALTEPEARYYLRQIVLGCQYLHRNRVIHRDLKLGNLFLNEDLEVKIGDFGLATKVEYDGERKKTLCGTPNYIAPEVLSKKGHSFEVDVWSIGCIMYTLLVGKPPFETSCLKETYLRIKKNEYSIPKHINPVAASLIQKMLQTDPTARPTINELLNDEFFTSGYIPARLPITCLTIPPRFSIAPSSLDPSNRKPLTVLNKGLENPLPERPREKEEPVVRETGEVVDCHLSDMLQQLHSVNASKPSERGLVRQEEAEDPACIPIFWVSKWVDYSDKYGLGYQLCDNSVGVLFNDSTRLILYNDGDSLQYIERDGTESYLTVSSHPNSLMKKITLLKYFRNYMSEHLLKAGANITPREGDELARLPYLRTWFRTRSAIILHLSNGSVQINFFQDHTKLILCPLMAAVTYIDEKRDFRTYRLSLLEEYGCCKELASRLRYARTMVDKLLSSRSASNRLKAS
Chain of Serine/threonine-protein kinase 3 (Homo sapiens) (Q13188 whole entry): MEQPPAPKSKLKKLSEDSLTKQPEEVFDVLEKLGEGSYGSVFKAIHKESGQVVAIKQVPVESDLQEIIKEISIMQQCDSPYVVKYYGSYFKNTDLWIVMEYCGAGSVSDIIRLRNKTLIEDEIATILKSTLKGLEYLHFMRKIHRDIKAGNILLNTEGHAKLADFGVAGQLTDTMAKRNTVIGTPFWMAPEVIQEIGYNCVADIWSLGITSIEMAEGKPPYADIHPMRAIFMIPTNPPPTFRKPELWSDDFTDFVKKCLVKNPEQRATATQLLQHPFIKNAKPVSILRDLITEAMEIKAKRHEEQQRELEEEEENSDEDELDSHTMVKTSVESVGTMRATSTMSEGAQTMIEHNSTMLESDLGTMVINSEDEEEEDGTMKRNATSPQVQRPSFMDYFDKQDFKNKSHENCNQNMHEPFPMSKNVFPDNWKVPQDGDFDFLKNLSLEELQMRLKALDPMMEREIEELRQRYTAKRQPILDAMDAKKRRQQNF
Chain of Protein kinase C beta type (Homo sapiens) (P05771 2-671 limits assumed): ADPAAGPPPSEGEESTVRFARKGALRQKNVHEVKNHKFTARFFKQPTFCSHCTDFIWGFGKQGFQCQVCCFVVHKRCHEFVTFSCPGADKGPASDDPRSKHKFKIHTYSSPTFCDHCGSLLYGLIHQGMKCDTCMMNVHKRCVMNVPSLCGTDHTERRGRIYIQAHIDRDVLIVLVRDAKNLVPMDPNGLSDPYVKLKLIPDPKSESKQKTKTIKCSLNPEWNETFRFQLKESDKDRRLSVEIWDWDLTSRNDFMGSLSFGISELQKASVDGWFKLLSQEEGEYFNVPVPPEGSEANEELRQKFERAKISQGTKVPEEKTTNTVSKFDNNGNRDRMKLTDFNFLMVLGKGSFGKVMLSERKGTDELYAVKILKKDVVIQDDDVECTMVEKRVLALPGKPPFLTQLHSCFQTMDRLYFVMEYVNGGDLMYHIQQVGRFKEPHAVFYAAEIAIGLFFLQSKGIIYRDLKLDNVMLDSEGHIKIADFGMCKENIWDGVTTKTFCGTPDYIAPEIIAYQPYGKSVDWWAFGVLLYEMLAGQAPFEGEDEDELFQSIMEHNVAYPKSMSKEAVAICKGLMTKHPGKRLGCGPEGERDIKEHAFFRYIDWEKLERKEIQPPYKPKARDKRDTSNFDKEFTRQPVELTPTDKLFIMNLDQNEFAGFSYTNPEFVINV
Chain of Insulin receptor (Homo sapiens) (P06213 28-758 limits assumed): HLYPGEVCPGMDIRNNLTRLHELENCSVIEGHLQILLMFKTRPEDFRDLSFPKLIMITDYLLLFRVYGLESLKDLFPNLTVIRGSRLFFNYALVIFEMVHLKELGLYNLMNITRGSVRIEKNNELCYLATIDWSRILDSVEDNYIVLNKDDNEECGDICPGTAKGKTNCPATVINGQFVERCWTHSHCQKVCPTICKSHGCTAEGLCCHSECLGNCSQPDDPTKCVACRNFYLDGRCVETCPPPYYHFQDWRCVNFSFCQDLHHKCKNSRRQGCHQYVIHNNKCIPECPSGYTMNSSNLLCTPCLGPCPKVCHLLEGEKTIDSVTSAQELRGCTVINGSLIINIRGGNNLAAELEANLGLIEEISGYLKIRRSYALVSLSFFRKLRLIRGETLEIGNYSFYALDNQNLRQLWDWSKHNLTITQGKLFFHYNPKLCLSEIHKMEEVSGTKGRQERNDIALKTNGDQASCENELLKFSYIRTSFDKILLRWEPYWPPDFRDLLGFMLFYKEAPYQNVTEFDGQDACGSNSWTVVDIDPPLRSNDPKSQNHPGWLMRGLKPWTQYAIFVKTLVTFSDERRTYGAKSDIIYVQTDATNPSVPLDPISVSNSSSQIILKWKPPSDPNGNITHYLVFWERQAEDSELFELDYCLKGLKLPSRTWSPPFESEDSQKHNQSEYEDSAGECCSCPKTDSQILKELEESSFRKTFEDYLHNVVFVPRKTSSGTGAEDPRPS
Chain of Insulin receptor (Homo sapiens) (P06213 763-1382 limits assumed): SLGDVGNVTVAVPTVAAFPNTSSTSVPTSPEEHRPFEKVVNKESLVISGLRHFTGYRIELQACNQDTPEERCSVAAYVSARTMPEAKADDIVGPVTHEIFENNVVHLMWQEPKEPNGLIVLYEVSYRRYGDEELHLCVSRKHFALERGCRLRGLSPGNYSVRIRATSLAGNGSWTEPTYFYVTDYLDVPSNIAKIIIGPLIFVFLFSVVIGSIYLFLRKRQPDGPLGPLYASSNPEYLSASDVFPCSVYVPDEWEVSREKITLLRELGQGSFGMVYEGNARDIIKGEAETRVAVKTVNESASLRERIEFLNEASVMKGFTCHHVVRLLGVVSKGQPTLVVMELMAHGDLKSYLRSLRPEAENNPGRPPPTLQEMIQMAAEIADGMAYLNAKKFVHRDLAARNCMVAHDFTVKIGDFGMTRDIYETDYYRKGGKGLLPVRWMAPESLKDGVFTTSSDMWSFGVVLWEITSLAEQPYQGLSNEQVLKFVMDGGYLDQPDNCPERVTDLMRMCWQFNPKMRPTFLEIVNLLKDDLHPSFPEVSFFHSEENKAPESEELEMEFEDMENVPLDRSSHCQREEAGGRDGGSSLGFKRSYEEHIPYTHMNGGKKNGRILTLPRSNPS
Chain of Proto-oncogene tyrosine-protein kinase Src (Homo sapiens) (P12931 2-536 limits assumed): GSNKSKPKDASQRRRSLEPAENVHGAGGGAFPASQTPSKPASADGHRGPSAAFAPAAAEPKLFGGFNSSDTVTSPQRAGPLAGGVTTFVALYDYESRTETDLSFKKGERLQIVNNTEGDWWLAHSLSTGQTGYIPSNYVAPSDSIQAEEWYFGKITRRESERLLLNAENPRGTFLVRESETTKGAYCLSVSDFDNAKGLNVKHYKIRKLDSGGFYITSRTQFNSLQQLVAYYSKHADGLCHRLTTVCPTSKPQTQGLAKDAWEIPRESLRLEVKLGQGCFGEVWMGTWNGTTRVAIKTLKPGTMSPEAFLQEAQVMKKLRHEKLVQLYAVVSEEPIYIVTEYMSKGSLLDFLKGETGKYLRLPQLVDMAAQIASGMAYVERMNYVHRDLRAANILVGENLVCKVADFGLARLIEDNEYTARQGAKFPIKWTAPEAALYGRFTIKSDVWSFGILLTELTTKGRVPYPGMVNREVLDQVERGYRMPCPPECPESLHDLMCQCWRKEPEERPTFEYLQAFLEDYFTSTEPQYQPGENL
Chain of Mitogen-activated protein kinase 9 (Homo sapiens) (P45984 whole entry, looked up): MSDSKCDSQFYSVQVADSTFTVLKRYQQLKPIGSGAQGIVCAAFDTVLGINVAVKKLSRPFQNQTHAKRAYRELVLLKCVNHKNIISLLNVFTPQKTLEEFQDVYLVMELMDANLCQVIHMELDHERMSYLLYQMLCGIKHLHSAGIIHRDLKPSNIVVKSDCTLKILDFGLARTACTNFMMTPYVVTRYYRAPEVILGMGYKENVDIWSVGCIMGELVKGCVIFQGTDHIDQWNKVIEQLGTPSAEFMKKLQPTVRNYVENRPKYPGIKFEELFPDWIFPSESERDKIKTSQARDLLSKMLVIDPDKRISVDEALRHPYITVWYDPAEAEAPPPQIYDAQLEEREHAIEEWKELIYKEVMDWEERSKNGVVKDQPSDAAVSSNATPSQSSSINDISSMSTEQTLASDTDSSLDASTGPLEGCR

SMILES: CCCOc1ccc(/C=C2\SC(=O)NC2=O)cc1
- Activity (Mus musculus [1]): 87 mg/dL
- inhibition [2]: 4%
- inhibition [3]: 1%
- inhibition [4]: -1%
- inhibition [5]: -1%
- Activity (Mus musculus [6]): 80 U/L
- inhibition [7]: 0%
- inhibition [8]: -3%
- Activity (Mus musculus [9]): 3.65 ×10⁹ /L
- Activity (Mus musculus [10]): 0.2 mg/dL
- Activity (Mus musculus [11]): 12.8 g/dL
- Activity (Mus musculus [12]): 12.2 g/dL
- inhibition [13]: -1%
- Activity (Mus musculus [14]): 878 U/L
- inhibition [15]: 14%
- inhibition [16]: 68%
- Activity (Mus musculus [17]): 760 U/L
- inhibition [18]: 5%
- Activity (Mus musculus [19]): 6.3 mmol/L
- inhibition [20]: 0%
- Activity (Mus musculus [21]): 0.2 mg/dL
- Activity (Mus musculus [22]): 7.3 mmol/L
- Activity (Mus musculus [23]): 3.73 ×10⁹ /L
- Activity (Mus musculus [24]): 3.94 ×10⁹ /L
- Activity (Mus musculus [25]): 4.95 ×10⁹ /L
- inhibition [26]: 3%
- inhibition [27]: 6%
- inhibition [28]: 4%
- inhibition [29]: 1%
- inhibition [30]: 10%
- inhibition [31]: -8%
- inhibition [32]: 6%
- inhibition [33]: 5%
- Activity (Mus musculus [34]): 144 mmol/L
- Activity (Mus musculus [35]): 2.9 g/dL
- Activity (Mus musculus [36]): 145 mmol/L
- inhibition [37]: 3%
- inhibition [38]: 0%
- Activity (Mus musculus [39]): 816 U/L
- inhibition [40]: 7%
- inhibition [41]: 9%
- Activity (Mus musculus [42]): 5.1 mg/dL
- inhibition [43]: 8%
- Activity (Mus musculus [44]): 80 mg/dL
- Activity (Mus musculus [45]): 0.04 ×10⁹ /L
- inhibition [46]: -1%
- inhibition [47]: 4%
- Activity (Mus musculus [48]): 3.61 ×10⁹ /L
